# Measured values: ChEMBL document CHEMBL3244330, “Structure--activity relationships of n-substituted dopamine and 2-amino-6,7-dihydroxy-1,2,3,4-tetrahydronaphthalene analogues: behavioral effects in lesioned and reserpinized mice” (J Med Chem, 1979)
# Activity calls are given as the source filed them. No cut-off for these calls is given here.
# Key:
# Mus musculus [1] = assay: Postural effect on caudectomized Swiss albino mouse assessed as latency to onset time of asymmetric postural effect at 47.6 mg/kg, ip; type: functional; conditions: route intraperitoneal
# Summary of the method: (§1)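 Male Swiss albino Hale-Stoner mice with a right caudectomy made by suction. A lesion was accepted if the mouse responded to apomorphine 4 weeks after surgery. Compounds were dissolved in 0.9% saline and injected ip at random into groups of six, with a maximum dose of 0.348 mmol/kg. 18 mice were used per compound, and mice were retested after 5–6 day intervals. Onset and duration of the asymmetric posture are reported as mean ± SE from six animals.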
# Mus musculus [2] = assay: Reversal of reserpine-induced catalepsy in ip dosed Swiss albino (CD1) mouse; type: functional
# Summary of the method: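 Male Swiss albino CD1 mice, 5 weeks old, got reserpine 5 mg/kg ip, then α-MTM 250 mg/kg ip 17 h later, then the test drug ip 4 h after that. Catalepsy was scored by the rubber-stopper test (time to step off the stopper). At least four doses were used, with ≥8 mice per dose. ED50 was taken from a log-probit plot of percent responders against dose.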
# Mus musculus [3] = assay: Postural effect on caudectomized Swiss albino mouse assessed as latency to onset time of asymmetric postural effect at 23.8 mg/kg, ip; type: functional; conditions: route intraperitoneal; summary of the method: as §1
# Mus musculus [4] = assay: Postural effect on caudectomized Swiss albino mouse assessed as time duration of asymmetric posture at 71.4 mg/kg, ip; type: functional; conditions: route intraperitoneal
# Summary of the method: (§2)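 Male Swiss albino Hale-Stoner mice given a right caudectomy by suction. The lesion counted as successful if the mice reacted to apomorphine 4 weeks later. Drug was given ip in 0.9% saline, up to 0.348 mmol/kg, to randomised groups of six, with 5-6 days before reuse. Onset and duration of asymmetric posture are reported as mean ± SE from six animals.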
# Mus musculus [5] = assay: Postural effect on caudectomized Swiss albino mouse assessed as latency to onset time of asymmetric postural effect at 71.4 mg/kg, ip; type: functional; conditions: route intraperitoneal; summary of the method: as §1
# Mus musculus [6] = assay: Postural effect on caudectomized Swiss albino mouse assessed as time duration of asymmetric posture at 47.6 mg/kg, ip; type: functional; conditions: route intraperitoneal; summary of the method: as §1
# Mus musculus [7] = assay: Postural effect on caudectomized Swiss albino mouse assessed as time duration of asymmetric posture at 23.8 mg/kg, ip; type: functional; conditions: route intraperitoneal; summary of the method: as §1
# Mus musculus [8] = assay: Postural effect on caudectomized Swiss albino mouse assessed as time duration of asymmetric posture at 25 mg/kg, ip; type: functional; conditions: route intraperitoneal; summary of the method: as §1
# Mus musculus [9] = assay: Postural effect on caudectomized Swiss albino mouse assessed as time duration of asymmetric posture at 50 mg/kg, ip; type: functional; conditions: route intraperitoneal; summary of the method: as §2
# Mus musculus [10] = assay: Postural effect on caudectomized Swiss albino mouse assessed as latency to onset time of asymmetric postural effect at 50 mg/kg, ip; type: functional; conditions: route intraperitoneal; summary of the method: as §1
# Mus musculus [11] = assay: Postural effect on caudectomized Swiss albino mouse assessed as latency to onset time of asymmetric postural effect at 25 mg/kg, ip; type: functional; conditions: route intraperitoneal; summary of the method: as §1
# Mus musculus [12] = assay: Postural effect on caudectomized Swiss albino mouse assessed as latency to onset time of asymmetric postural effect at 67.8 mg/kg, ip; type: functional; conditions: route intraperitoneal; summary of the method: as §1
# Mus musculus [13] = assay: Postural effect on caudectomized Swiss albino mouse assessed as time duration of asymmetric posture at 45.2 mg/kg, ip; type: functional; conditions: route intraperitoneal; summary of the method: as §1
# Mus musculus [14] = assay: Postural effect on caudectomized Swiss albino mouse assessed as time duration of asymmetric posture at 67.8 mg/kg, ip; type: functional; conditions: route intraperitoneal; summary of the method: as §2
# Mus musculus [15] = assay: Postural effect on caudectomized Swiss albino mouse assessed as time duration of asymmetric posture at 22.6 mg/kg, ip; type: functional; conditions: route intraperitoneal; summary of the method: as §1
# Mus musculus [16] = assay: Postural effect on caudectomized Swiss albino mouse assessed as latency to onset time of asymmetric postural effect at 22.6 mg/kg, ip; type: functional; conditions: route intraperitoneal; summary of the method: as §1
# Mus musculus [17] = assay: Postural effect on caudectomized Swiss albino mouse assessed as latency to onset time of asymmetric postural effect at 45.2 mg/kg, ip; type: functional; conditions: route intraperitoneal; summary of the method: as §1
# Mus musculus [18] = assay: Postural effect on caudectomized Swiss albino mouse assessed as latency to onset time of asymmetric postural effect at 100.5 mg/kg, ip; type: functional, organism-based; parameters: dose 100.5 mg/kg; summary of the method: as §1
# Mus musculus [19] = assay: Postural effect on caudectomized Swiss albino mouse assessed as latency to onset time of asymmetric postural effect at 107.2 mg/kg, ip; type: functional; conditions: route intraperitoneal
# Summary of the method: (§3)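 Male Swiss albino Hale-Stoner mice with right caudectomy by suction, used if responsive to apomorphine 4 weeks post-lesion. Compound in 0.9% saline given ip, maximum 0.348 mmol/kg. 18 mice per compound in random groups of six, retested after 5–6 day intervals. Onset latency and duration of asymmetric posture recorded; mean ± SE from six animals.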
# Mus musculus [20] = assay: Postural effect on caudectomized Swiss albino mouse assessed as time duration of asymmetric posture at 107.2 mg/kg, ip; type: functional; conditions: route intraperitoneal; summary of the method: as §3
# Mus musculus [21] = assay: Postural effect on caudectomized Swiss albino mouse assessed as latency to onset time of asymmetric postural effect at 26.8 mg/kg, ip; type: functional, organism-based; parameters: dose 26.8 mg/kg; summary of the method: as §3
# Mus musculus [22] = assay: Postural effect on caudectomized Swiss albino mouse assessed as latency to onset time of asymmetric postural effect at 51.9 mg/kg, ip; type: functional, organism-based; parameters: dose 51.9 mg/kg; summary of the method: as §3
compound,measurement,setting,value
CCCN(CCC)CCc1ccc(O)c(O)c1.Cl,Time,Mus musculus [1],3.7 min
same,ED50,Mus musculus [2],16 mg/kg
same,Time,Mus musculus [3],1.8 min
same,Time,Mus musculus [4],21.9 min
same,Time,Mus musculus [5],3.1 min
same,Time,Mus musculus [6],13.9 min
same,Time,Mus musculus [7],6.2 min
CCCCN(CCC)CCc1ccc(O)c(O)c1.Cl,Time,Mus musculus [8],6.4 min
same,ED50,Mus musculus [2],8.6 mg/kg
same,Time,Mus musculus [9],25.8 min
same,Time,Mus musculus [10],3.7 min
same,Time,Mus musculus [11],3.7 min
CCCN(CC)CCc1ccc(O)c(O)c1.Cl,Time,Mus musculus [12],3.6 min
same,ED50,Mus musculus [2],33 mg/kg
same,Time,Mus musculus [13],6.3 min
same,Time,Mus musculus [14],11.2 min
same,Time,Mus musculus [15],2.3 min
same,Time,Mus musculus [16],3.2 min
same,Time,Mus musculus [17],3.2 min
CC(C)CNCCc1ccc(O)c(O)c1,Activity,Mus musculus [18],inactive
CCCCCN(C)CCc1ccc(O)c(O)c1.Cl,ED50,Mus musculus [2],46 mg/kg
CN(CCc1ccccc1)CCc1ccc(O)c(O)c1.Cl,ED50,Mus musculus [2],101 mg/kg
same,Time,Mus musculus [19],6.9 min
same,Time,Mus musculus [20],21.2 min
same,Activity,Mus musculus [21],inactive
Oc1ccc(CCN(CCc2ccccc2)CCc2ccccc2)cc1O,Activity,Mus musculus [22],inactive
